In brackets after ≈: the same amount, converted by molar mass.
Experiments:
Pichia kudriavzevii [1] = assay: Evaluation of In vitro antifungal activity against Candida krusei 70 by broth macro dilution method; format: functional
Outline: (§1)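 Yeast MIC and MFC by broth macrodilution per NCCLS M27-P in RPMI-1640 buffered with 0.165 M MOPS. Fluconazole in sterile water, other drugs in DMSO. C. parapsilosis ATCC 22019 is the reference strain in each run. MIC is the lowest concentration with turbidity ≤ the 80% inhibition standard. For MFC, 0.04 mL from clear tubes is plated on Sabouraud agar; MFC is the lowest concentration giving ≤1 colony.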

Candida albicans [2] = assay: Evaluation of In vitro antifungal activity against Candida albicans 2.01 by broth macro dilution method; format: functional; outline: as §1
Candida albicans [3] = assay: Evaluation of In vitro antifungal activity against Candida albicans 76 by broth macro dilution method; format: functional; outline: as §1
Trichophyton rubrum = assay: In vitro evaluation of minimum inhibitory concentration against Trichophyton rubrum 90; format: functional
Outline: (§2)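 Stocks are 800 μg/mL in 50% ethanol. Each plate gets 10 μL of inoculum at 10^5 cfu/mL. Incubation at 25 °C, 48 h for yeasts and 120 h for dermatophytes and molds. Organisms are ATCC strains or clinical isolates.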

Rattus norvegicus [4] = assay: In vivo evaluation of antifungal activity against vaginal candidosis in rat at dose 0.25 mg/kg on 15th day; format: functional
Outline: (§3)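 Groups of 10 female Wistar rats given estradiol 25 mg/kg sc on day -5, infected intravaginally with C. albicans by sterile swab on day 0; infection confirmed on day 3 by swab culture (TSB, then Sabouraud agar). Oral dosing once daily on days 3, 4, 5; vehicle controls. Vaginal swabs cultured on days 10 and 15; read-out % cured (culture-negative).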

Mus sp. [5] = assay: In vivo evaluation of % survival rate after peroral administration on 7th day at dose 1 mg/kg; format: functional; details: Mus sp., po
Candida parapsilosis [6] = assay: Evaluation of In vitro antifungal activity against Candida parapsilosis C74 by broth macro dilution method; format: functional; details: Lodderomyces parapsilosis; outline: as §1
Candida albicans [7] = assay: Evaluation of In vitro antifungal activity against Candida albicans ATCC 10231 by broth macro dilution method; format: functional; outline: as §1
Kluyveromyces marxianus [8] = assay: Evaluation of In vitro antifungal activity against Candida pseudotropicalis ATCC 28838 by broth macro dilution method; format: functional; outline: as §1
Trichophyton benhamiae = assay: In vitro evaluation of minimum inhibitory concentration against Trichophyton mentagrophytes 23; format: functional, Arthroderma benhamiae; details: Trichophyton benhamiae; read-out: MIC; outline: as §2
[9] = system: Meyerozyma guilliermondii; assay: In vitro evaluation of minimum inhibitory concentration against Candida guilliermondii 26; format: functional; outline: as §2
Candida albicans [10] = assay: Evaluation of In vitro antifungal activity against Candida albicans 60 by broth macro dilution method
Aspergillus niger = assay: In vitro evaluation of minimum inhibitory concentration against Aspergillus niger 18; format: functional; details: Aspergillus niger; read-out: MIC; outline: as §2
Cryptococcus neoformans = assay: Evaluation of In vitro antifungal activity against Cryptococcus neoformans 74 by broth macro dilution method; format: functional; outline: as §1
Candida albicans [11] = assay: In vivo evaluation of minimum inhibitory concentration against Candida albicans 60; format: functional; details: Candida albicans; read-out: MIC
Outline: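 Broth macrodilution MIC following NCCLS M27-P, in RPMI-1640 buffered with 0.165 M MOPS. Fluconazole was dissolved in water and other drugs in DMSO. C. parapsilosis ATCC 22019 served as the reference strain in every run. MIC was the lowest concentration giving turbidity at or below the 80% inhibition standard.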

Mus sp. [12] = assay: In vivo evaluation of % survival rate after peroral administration on 3rd day at dose 0.5 mg/kg; format: functional; details: route oral
Candida parapsilosis [13] = assay: Evaluation of In vitro antifungal activity against Candida parapsilosis ATCC 141095 by broth macro dilution method; format: functional; details: Lodderomyces parapsilosis; outline: as §1
Aspergillus fumigatus = assay: In vitro evaluation of minimum inhibitory concentration against Aspergillus fumigatus 33; format: functional; outline: as §2
Candida albicans [14] = assay: Evaluation of In vitro antifungal activity against Candida albicans C56 by broth macro dilution method; format: functional; outline: as §1
Rattus norvegicus [15] = assay: In vivo evaluation of antifungal activity against vaginal candidosis in rat at dose 0.25 mg/kg on 10th day; format: functional; outline: as §3
Candida parapsilosis [16] = assay: Evaluation of In vitro antifungal activity against Candida parapsilosis ATCC 22019 by broth macro dilution method; format: functional; details: Lodderomyces parapsilosis; outline: as §1
Kluyveromyces marxianus [17] = assay: Evaluation of In vitro antifungal activity against yeasts by broth macro dilution method; format: functional; outline: as §1
Rattus norvegicus [18] = assay: In vivo evaluation of antifungal activity against vaginal candidosis in rat at dose 0.1 mg/kg on 10th day; format: functional
Outline: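 Groups of 10 female Wistar rats given estradiol 25 mg/kg sc on day -5, then vaginally inoculated with C. albicans on day 0. Infection is confirmed by culture of day-3 swabs. Compound is dosed orally once daily on days 3–5; controls get vehicle. Cure is scored by culture of vaginal swabs taken on days 10 and 15.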

Pichia kudriavzevii [19] = assay: Evaluation of In vitro antifungal activity against Candida krusei C64 by broth macro dilution method; format: functional; outline: as §1
Candida tropicalis = assay: Evaluation of In vitro antifungal activity against Candida tropicalis 2.11 by broth macro dilution method; format: functional; outline: as §1
Candida albicans [20] = assay: Evaluation of In vitro antifungal activity against Candida albicans 31 by broth macro dilution method; format: functional; outline: as §1

C[C@@H](NC(=O)c1ccc(C(F)(F)F)cc1)[C@](O)(Cn1cncn1)c1ccc(F)cc1F
MIC (Pichia kudriavzevii [1]): 2 µg/mL (≈ 4.54 µM)
MFC (Candida albicans [2]): > 64 µg/mL
MIC (Candida albicans [2]): 0.125 µg/mL (≈ 0.284 µM)
MFC (Candida albicans [3]): > 64 µg/mL
MIC (Candida albicans [3]): < 0.031 µg/mL
MIC (Trichophyton rubrum): 10 µg/mL (≈ 22.7 µM)
Cure rate (Rattus norvegicus [4]): 100%
survival at 1 mg/kg (Mus sp. [5]): 100%
MFC (Candida parapsilosis [6]): 0.125 µg/mL (≈ 0.284 µM)
MIC (Candida parapsilosis [6]): ≤ 0.031 µg/mL
MFC (Candida albicans [7]): > 64 µg/mL
MIC (Candida albicans [7]): 0.063 µg/mL (≈ 0.143 µM)
MFC (Kluyveromyces marxianus [8]): 2 µg/mL (≈ 4.54 µM)
MIC (Trichophyton benhamiae): 40 µg/mL (≈ 90.8 µM)
MIC [9]: 0.63 µg/mL (≈ 1.43 µM)
MFC (Candida albicans [10]): > 64 µg/mL
MIC (Aspergillus niger): 40 µg/mL (≈ 90.8 µM)
MFC (Cryptococcus neoformans): > 64 µg/mL
MIC (Cryptococcus neoformans): < 0.031 µg/mL
MIC (Candida albicans [11]): 0.15 µg/mL (≈ 0.341 µM)
survival at 0.5 mg/kg (Mus sp. [12]): 100%
MFC (Candida parapsilosis [13]): 32 µg/mL (≈ 72.7 µM)
MIC (Candida parapsilosis [13]): 1 µg/mL (≈ 2.27 µM)
MIC (Aspergillus fumigatus): 20 µg/mL (≈ 45.4 µM)
MFC (Candida albicans [14]): > 64 µg/mL
MIC (Candida albicans [14]): < 0.031 µg/mL
Cure rate (Rattus norvegicus [15]): 100%
MFC (Candida parapsilosis [16]): 2 µg/mL (≈ 4.54 µM)
MIC (Candida parapsilosis [16]): 0.125 µg/mL (≈ 0.284 µM)
MIC (Kluyveromyces marxianus [17]): < 0.031 µg/mL
Cure rate (Rattus norvegicus [18]): 0%
MFC (Pichia kudriavzevii [19]): 16 µg/mL (≈ 36.3 µM)
MIC (Pichia kudriavzevii [19]): 4 µg/mL (≈ 9.08 µM)
MFC (Candida tropicalis): 64 µg/mL (≈ 145 µM)
MIC (Candida tropicalis): 0.25 µg/mL (≈ 0.568 µM)
MFC (Candida albicans [20]): > 64 µg/mL
MIC (Candida albicans [20]): < 0.031 µg/mL

Reference: ChEMBL document CHEMBL1128448, “Synthesis and antifungal activity of new azole derivatives containing an N-acylmorpholine ring” (1995)
